F508del corr: CFTR F508del correction in bronchial cells. CFBE cells, YFP halide quenching; stimulated with forskolin plus potentiator P3; % fluorescence drop versus neutral controls. activity (quench increase), % at 7.58 µM. 350,000 tested, 0.36% active. AID 720511;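 active = mean added fluorescence quench of at least 8% versus neutral control, with both replicates also reaching 8%; inconclusive = only one of the mean or replicate conditions met; inactive = mean below 8% and not both replicates reaching 8%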;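 note: cells transiently co-express mutant CFTR-F508del with the halide-sensitive YFP; corrector assay measuring rescue of mutant channel to the surface after 24 h compound exposure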
FGF22 binding: shifts melting point of recombinant human FGF22; recombinant FGF22 thermal shift, SYPRO orange fluorescence; percent of sucrose octasulfate shift, DMSO zero; activity (Tm shift, normalised), % at 9.99 µM; 340,000 tested, 1.5% active; Q9HCT0; AID 651658;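 active = mean Tm shift, scaled 0 neutral to 100 positive control, at about 1.3% or above, every replicate too, limit read from the data; inconclusive = no clear call, values can overlap the other calls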
DENV2 CPE: inhibitors of DENV2 cytopathic effect; CPE inhibition, % at 9.99 µM; DENV2-infected cells, cytopathic effect rescue, plate reader; 350,000 tested, 1.7% active; in the data active = CPE inhibition above about 20%, passing the limit was not always enough; inconclusive = no clear call, values can overlap the other calls; tested in BHK-21 cells
ERAP1 HTS inh: blocks human ERAP1 aminopeptidase activity; Q9NZ08; recombinant ERAP1, Leu-AMC fluorescence, 60 min; inhibition, % at 10.7 µM; 340,000 tested, 0.15% active;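 active = mean replicate inhibition of at least 30%, or all replicates individually reaching that 30% level; inactive = mean below 30% and not every replicate reaching it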
E-selectin induc: E-selectin induction on HUVECs. 260,000 tested, 0.37% active. HUVEC E-selectin immunofluorescence imaging; normalized: neutral wells 0, TNF-alpha wells 100. activation, % at 7.58 µM. P16581;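 active = mean E-selectin-positive cell signal at least 10% of the positive control, reached in at least 60% of replicates, without over 20% cell loss; inconclusive = no rule given, readout overlaps actives, possibly toxicity-flagged; inactive = the rest, including those meeting only one limit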
Target sequence (P16581 whole entry, looked up): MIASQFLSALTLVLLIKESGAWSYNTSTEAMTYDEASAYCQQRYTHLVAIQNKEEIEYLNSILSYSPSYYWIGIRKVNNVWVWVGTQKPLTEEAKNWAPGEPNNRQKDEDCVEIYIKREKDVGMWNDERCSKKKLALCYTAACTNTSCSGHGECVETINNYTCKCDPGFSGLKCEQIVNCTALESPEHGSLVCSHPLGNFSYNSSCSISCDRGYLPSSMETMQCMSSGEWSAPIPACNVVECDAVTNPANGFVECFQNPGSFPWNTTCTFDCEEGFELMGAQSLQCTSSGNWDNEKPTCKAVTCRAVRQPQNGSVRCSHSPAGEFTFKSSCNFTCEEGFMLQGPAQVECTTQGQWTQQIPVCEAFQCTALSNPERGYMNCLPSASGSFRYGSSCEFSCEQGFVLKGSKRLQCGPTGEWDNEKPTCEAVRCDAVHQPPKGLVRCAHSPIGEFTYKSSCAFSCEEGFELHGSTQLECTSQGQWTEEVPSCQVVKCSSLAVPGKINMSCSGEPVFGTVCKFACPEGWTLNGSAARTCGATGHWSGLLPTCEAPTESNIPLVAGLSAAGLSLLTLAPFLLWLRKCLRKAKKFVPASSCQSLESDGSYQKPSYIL
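material = human umbilical vein endothelial cells (HUVEC), E-selectin induction | quantity = 3,000 cells/well | medium = EGM-2 growth medium on 0.1% gelatin-coated wells | technique = immunofluorescence imaging | read-out basis = % PE-positive cells | control set = TNF-alpha positive control, DMSO neutral control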
A number is an active result; i = inactive; ? = inconclusive; nt = no result given. Compounds with a hit are over-represented: about 3.7% of the library has one in this group of screens.

SMILES	F508del corr	FGF22 binding	DENV2 CPE	ERAP1 HTS inh	E-selectin induc
Cc1ccc(-c2ccc([C@@H]3[C@@H](CO)N4CCCCN(S(=O)(=O)c5ccccc5C)C[C@@H]34)cc2)cc1	i	i	i	i	i
Cc1ccc(C(OCC(C)(C)C[N+](C)(C)C)c2ccccc2)cc1 (stereo not drawn)	i	i	i	39	i
Cc1noc(C)c1NC(=O)N(C)C[C@H]1Oc2ccc(NC(=O)CCN3CCOCC3)cc2CC(=O)N([C@H](C)CO)C[C@@H]1C	i	i	i	i	i
CCOc1cc(C(=O)OCC(=O)Nc2cc(C)on2)ccc1OCC(C)C	i	44	i	i	nt
CCCc1cn(CC[C@@H]2CC[C@H](NC(=O)C3CC3)[C@@H](CO)O2)nn1	i	i	i	i	i
CC(C)(C)c1ccc(OCCCC(=O)Nc2ccc(S(N)(=O)=O)cc2)cc1	i	44	nt	i	nt
Cc1cccc(NC(=S)NC(C)CCc2ccccc2)c1 (stereo not drawn)	i	i	45	i	nt
COc1ccc(NC(=O)Nc2ccc3c(c2)C(=O)N([C@@H](C)CO)C[C@@H](C)[C@H](CN(C)C(=O)Cc2ccccc2)OCCCC[C@H](C)O3)cc1	i	i	i	i	i
N#C[C@H]1[C@@H](c2ccc(C3=CCCC3)cc2)[C@@H](CO)N1C(=O)C1CCCC1	i	i	72.0	i	i
O=C(NC1CCCCC1)[C@H]1[C@H](CO)[C@H]2Cn3c(cccc3=O)[C@@H]1N2Cc1cccnc1	nt	i	i	i	i
CC1(C)CC(=O)C2=C(C1)Nc1ccccc1NC2c1ccccc1F (stereo not drawn)	i	i	i	nt	i
COc1ccc(S(=O)(=O)N(C)C[C@H]2OCCCC[C@@H](C)Oc3ccc(NS(C)(=O)=O)cc3C(=O)N([C@@H](C)CO)C[C@@H]2C)cc1	i	i	22.4	i	i
CN(C)CC(=O)N[C@H]1C=C[C@@H](CC(=O)NCc2ccc(Cl)cc2)O[C@H]1CO	i	i	i	i	i
CCOc1ccc(NC(=O)c2ccccc2NC(=O)CN2CCCCCC2)cc1	i	i	i	i	i
CCC(=O)N(C)C[C@H]1Oc2ncc(C#CCc3ccccc3)cc2C(=O)N([C@H](C)CO)C[C@@H]1C	i	i	i	i	i
C=Cc1ccc(Cn2c(C)c(C(=O)NCc3cccc(C(F)(F)F)c3)sc2=O)cc1	i	i	57.1	nt	nt
C[C@@H]1CN([C@H](C)CO)C(=O)c2cc(NC(=O)Nc3ccc(C(F)(F)F)cc3)ccc2O[C@@H]1CN(C)S(=O)(=O)c1ccccc1	i	i	i	i	i
C[C@H](CO)N1C[C@H](C)[C@H](CN(C)Cc2ccc(Oc3ccccc3)cc2)Oc2c(NC(=O)C3CCOCC3)cccc2C1=O	i	i	i	i	167.8
Nc1nnnn1CC(=O)N/N=C/c1cc([N+](=O)[O-])ccc1Cl	i	43	i	i	i
Cc1cc(C(=O)CSc2nnnn2C)c(C)n1C1CC1	i	i	i	i	nt
CO[C@@H]1CN(C)C(=O)c2ccc(NC(=O)C3CC3)cc2OC[C@H](C)N(Cc2cncnc2)C[C@H]1C	i	nt	nt	nt	i
N/C(=N\OC(=O)c1ccc2ccccc2c1)c1ccccn1	i	45	i	i	nt
C[C@H]1CN([C@@H](C)CO)C(=O)c2cc(NS(=O)(=O)c3ccccc3)ccc2O[C@@H]1CN(C)Cc1ccncc1	i	i	i	i	i
C[C@H](CO)N1C[C@H](C)[C@@H](CN(C)C(=O)Nc2ccc(C(F)(F)F)cc2)Oc2ccc(NC(=O)Cn3cnnn3)cc2CC1=O	i	i	i	i	i
CC(C)(C)NC(=O)C(c1cccc2ccccc12)n1c(=O)c(-c2ccccc2)nc2ccccc21 (stereo not drawn)	i	i	27.1	i	i
SMILES	F508del corr	FGF22 binding	DENV2 CPE	ERAP1 HTS inh	E-selectin induc
CN(C)CCNc1ncnc2c1cnn2-c1ccc(Cl)cc1	i	i	39.7	i	i
COc1ccccc1-c1cn(CC[C@H]2CC[C@@H](NC(=O)c3cnccn3)[C@H](CO)O2)nn1	i	i	i	nt	i
c1ccc(CNC23CC4CC(CC(C4)C2)C3)nc1	i	43	i	i	i
COc1ccc(/C=C/C(=O)O)cc1S(=O)(=O)NC1CCS(=O)(=O)C1 (stereo not drawn)	i	43.9	i	i	nt
CCCNC(=O)C[C@H]1CC[C@@H]2[C@H](COc3ccc(NC(=O)c4cccc(C(F)(F)F)c4)cc3C(=O)N2C)O1	i	nt	nt	nt	i
Cc1ccc(OCCC(=O)NNC(=O)c2ccc(Br)cc2)cc1	8.6	i	i	i	i
Cc1ccc(S(=O)(=O)N(C)C[C@@H]2OCCCC[C@@H](C)Oc3ccc(NC(=O)NC4CCCCC4)cc3C(=O)N([C@H](C)CO)C[C@H]2C)cc1	i	i	i	i	i
N/C(=N\OC(=O)c1cc(Br)ccc1Cl)c1ccccn1	i	43	i	i	nt
C[C@@H](NC(=O)C[C@@H]1CC[C@H]2[C@@H](COC[C@H](O)CN2C(=O)Nc2cc(Cl)cc(Cl)c2)O1)c1ccccc1	i	i	40	i	i
O=C(O)c1ccc(Cn2c(SCc3cc(=O)n4cc(Br)ccc4n3)nc3ccsc3c2=O)cc1	i	43.4	i	i	i
CO[C@H]1CN(C)C(=O)c2cc(NC(=O)C3CCCC3)ccc2OC[C@H](C)N(C(=O)CC2CC2)C[C@@H]1C	i	i	i	i	i
Fc1ccc(CNC2CCN(Cc3ccccc3)CC2)cc1	i	i	35.2	i	nt
C=C1c2cccc(O)c2C(O)=C2C(=O)[C@]3(O)C(O)=C(C(N)=O)C(=O)[C@@H](N(C)C)[C@@H]3[C@@H](O)[C@H]12	i	i	i	35.4	nt
COc1ccc(CNC(=O)CSc2nc3ccc(C)cc3[nH]2)cc1	i	i	i	i	i
O=[N+]([O-])c1ncccc1OCc1ccc(-c2ccccc2)cc1	i	i	i	i	nt
C[n+]1cccc(/C=N/NC(=O)CC23CC4CC(CC(C4)C2)C3)c1	i	i	i	96	i
CCCC(=O)N1CC2(CCN(C(=O)CC3CC3)CC2)c2c(n(C)c3cc(OC)ccc23)[C@@H]1CO	i	nt	?	nt	i
Cc1ccc(S(=O)(=O)N(C)C[C@@H]2Oc3ccc(NC(=O)Nc4ccc(C(F)(F)F)cc4)cc3CC(=O)N([C@@H](C)CO)C[C@H]2C)cc1	i	i	28	i	i
CC(C)(C)[C@H]1C=C(C(=O)N2CCCCCCC2)O[C@@H](OCc2ccc(CO)cc2)C1	i	i	28.9	i	nt
CCCN(C)C[C@@H]1OCCCC[C@H](C)Oc2ccc(N(C)C)cc2C(=O)N([C@H](C)CO)C[C@@H]1C	i	i	69	i	i
CCC1(c2ccccc2)NC(=O)N(CC(=O)Nc2ccccc2C(=O)N2CCCCC2)C1=O (stereo not drawn)	i	nt	34.8	i	i
CCOC(=O)NC(=O)CSc1nnc(C2CC2)n1Cc1ccco1	i	43.1	i	i	i
O=C([C@@H]1[C@@H](CO)[C@@H]2Cn3c(ccc(C4=CCCC4)c3=O)[C@@H]2N1Cc1nccs1)N1CCOCC1	nt	i	i	i	i
COc1ccccc1-c1ccc2c(c1)[C@H]1[C@H](CCN1S(=O)(=O)c1ccccc1F)[C@H](CO)N2	i	i	23	i	i
